SENP1 FRET inh: SENP1 (human) catalytic domain inhibition; Q9P0U3; recombinant SENP1 catalytic domain, CyPet-SUMO1-YPet FRET cleavage; inhibition, % at 10 µM; actives 0.21% (n = 360,000);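 active means inhibition at least 30% at 10 µM, raw YFP signal under a set limit, fluorescence ratio 0.5 to 1.5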
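Material: hSENP1 catalytic domain, recombinant; medium: Tris pH 8 with BME, BSA, NP40 and catalase; compound: single concentration of 10 µM compound, 0.5% DMSO final; technique: FRET read of cyan and yellow fluorescence; timing: 50 min enzyme reaction, room temperature, light-protected; reagent: SFCypet-SUMO1-SFYpet substrate at 25 nM; control set: no-enzyme low, enzyme-DMSO high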
UCH37 inh: human UCH37 deubiquitinating enzyme inhibition | Q9Y5K5 | purified proteasome/UCH37, Ub-AMC cleavage fluorescence | inhibition, % (concentration not given with the values) | actives 0.33% (n = 330,000) | AID 588478;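 active means mean inhibition over replicate wells above about 20%, limit read from the data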
Target sequence (Q9Y5K5 whole entry, looked up): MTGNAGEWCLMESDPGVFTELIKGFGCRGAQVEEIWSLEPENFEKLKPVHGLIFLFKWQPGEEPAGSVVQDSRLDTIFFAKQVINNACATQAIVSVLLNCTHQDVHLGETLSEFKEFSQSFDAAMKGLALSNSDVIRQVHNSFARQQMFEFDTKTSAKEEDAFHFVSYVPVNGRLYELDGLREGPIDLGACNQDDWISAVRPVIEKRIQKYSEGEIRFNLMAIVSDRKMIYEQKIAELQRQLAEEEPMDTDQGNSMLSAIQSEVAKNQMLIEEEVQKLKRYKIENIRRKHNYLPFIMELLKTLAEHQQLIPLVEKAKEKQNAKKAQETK
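system = Proteasome-associated human UCH37 deubiquitinase | amount = 0.15 nM proteasome as dispensed | medium = pH 7.4 Tris-HCl (50 mM) with ovalbumin, ATP-MgCl2, DTT | incubation = 30 min preincubation with enzyme, 25 min cleavage at room temperature | detection = AMC fluorescence 355/460 nm | read-out basis = percent inhibition | controls = no-proteasome and no-compound wells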
SENP6 inh: SENP6 protease inhibition | Q9GZR1 | Recombinant SENP6 catalytic domain, aminoluciferin luminescence | inhibition, % at 10 µM | actives 1.8% (n = 330,000) | AID 2599;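 active means inhibition above about 50% at the single tested dose, limit read from the data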
SENP7 block: blocks the human protease SENP7; Q9BQF6; recombinant SENP7, Z-RLRGG-aminoluciferin luminescence, 40 min; inhibition, % at 5 µM; actives 1.5% (n = 330,000); AID 434973;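 active means inhibition above about 50% at the single test dose, limit read from the data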
SENP8 block-1: blocks human SENP8 cleavage of Nedd8 substrate; Q96LD8; recombinant SENP8, Nedd8 substrate fluorescence; inhibition, % at 20 µM; actives 0.64% (n = 360,000); AID 602440; in the data active means inhibition mostly above about 40%, no sharp cut-off; inactive means mostly below about 27%
SENP8 block-2: SENP8 protease inhibition; actives 1.2% (n = 330,000); purified SENP8, Z-RLRGG-aminoluciferin cleavage, luminescence; inhibition, % at 10 µM; in the data active means inhibition above about 50%
SENP8 confirm: confirmation of human SENP8 protease inhibitors; shares compounds with SENP7 block; Recombinant SENP8, Z-RLRGG-aminoluciferin luminescence, 60 min; inhibition, % at 12.5 µM; actives 40% (n = 6,200); AID 488912;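 active means mean inhibition across replicates above about 50%, limit read from the data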
SENP6 conf: confirmation of human SENP6 protease inhibitors; shares compounds with SENP7 block; recombinant SENP6, Z-RLRGG-aminoluciferin luminescence; inhibition, % at 12.5 µM; actives 58% (n = 6,200); AID 488915
SENP7 confirm: confirmation of human SENP7 protease inhibitors; shares compounds with SENP7 block; recombinant SENP7, Z-RLRGG-aminoluciferin luminescence, 40 min; inhibition, % at 12.5 µM; actives 69% (n = 6,200); AID 488917
Casp3 SENP sel: caspase-3 inhibition (SENP selectivity assay). purified caspase-3, Z-DEVD-aminoluciferin luminescence, 60 min. actives 60% (n = 6,200). inhibition, % at 12.5 µM. shares compounds with SENP7 block;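 active means mean inhibition above about 50%, limit read from the data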
Target sequence (P42574 28-227 limits assumed): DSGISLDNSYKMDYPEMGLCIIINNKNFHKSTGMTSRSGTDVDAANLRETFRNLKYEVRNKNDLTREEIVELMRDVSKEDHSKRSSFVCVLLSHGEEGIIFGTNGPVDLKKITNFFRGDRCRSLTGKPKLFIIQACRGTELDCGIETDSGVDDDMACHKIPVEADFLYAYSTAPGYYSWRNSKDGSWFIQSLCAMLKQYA
SENP luc ctr: luminescence interference (SENP counter-screen) | shares compounds with SENP7 block | Pre-incubated SENP8/Z-RLRGG-aminoluciferin, luciferase luminescence interference | inhibition, % at 12.5 µM | actives 39% (n = 6,200) | AID 488919;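 active means mean inhibition above about 50% when retested at one dose, limit read from the data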
Each line names hits and unclear results; the compound was inactive in the other large screens (follow-up assays come after a bar, where shown). Hits are enriched below; roughly 2.6% of the tested compounds scored in any of these assays.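 How the source made its calls, unless noted: active means mean inhibition above about 50% in the one-dose retest (limit read from the data); inactive means the rest.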

CN(C)C=Nc1nc2nccc(-c3ccc(F)cc3)n2n1	none (no result: SENP1 FRET inh, SENP6 inh, SENP7 block, SENP8 block-1, SENP8 block-2)
O=C(NN=Cc1ccccc1C(=O)O)c1ccncc1	none (no result: SENP1 FRET inh, SENP6 inh, SENP7 block, SENP8 block-1, SENP8 block-2)
CCOc1ccc(N=Cc2c(C)[nH]n(-c3nc4ccccc4[nH]3)c2=O)cc1	SENP6 inh 94, SENP7 block 85, SENP8 block-2 80 | SENP8 confirm inactive | SENP6 conf inactive | SENP7 confirm 50 | Casp3 SENP sel 75 | SENP luc ctr 69
CCC(C(=O)Nc1ccc2c(c1)OCCO2)n1nnc2ccccc2c1=O (stereo not drawn)	none
c1ccc(-c2cc(-c3cc(-c4ccccc4)on3)no2)cc1	none (no result: UCH37 inh, SENP6 inh, SENP7 block, SENP8 block-2)
CN1N=C(/C=C/c2ccccc2)CCC1=O	SENP6 inh 69, SENP7 block 73, SENP8 block-2 61 | SENP8 confirm 60 | SENP6 conf 63 | SENP7 confirm 92 | Casp3 SENP sel 89 | SENP luc ctr 68
COc1ccc(NC(C)C(=O)N/N=C/c2ccccc2OCc2cccc(Br)c2)cc1 (stereo not drawn)	SENP7 block 93 (no result: UCH37 inh) | SENP8 confirm inactive | SENP6 conf inactive | SENP7 confirm inactive | Casp3 SENP sel inactive | SENP luc ctr inactive
COCCNC(=O)c1ccc2c3n(nc2c1)-c1ccccc1CO3	none
CCOC(=O)c1[nH]c(C)c(C(=O)c2ccc(C)cc2)c1C	none
O=C(NN=Cc1ccc([N+](=O)[O-])o1)C(O)c1ccccc1 (stereo not drawn)	none (no result: SENP1 FRET inh, SENP6 inh, SENP7 block, SENP8 block-1, SENP8 block-2)
COc1cccc(C=NNC(=O)c2ccoc2C)c1	none (no result: SENP1 FRET inh, SENP6 inh, SENP7 block, SENP8 block-1, SENP8 block-2)
CC(C)C=NNC(=O)c1ccc(Cl)cc1	none (no result: SENP1 FRET inh, SENP6 inh, SENP7 block, SENP8 block-1, SENP8 block-2)
COc1cccc(C(=O)/C=C/Nc2ccc(S(=O)(=O)Nc3ncccn3)cc2)c1	SENP6 inh 62.5 | SENP8 confirm inactive | SENP6 conf inactive | SENP7 confirm inactive | Casp3 SENP sel inactive | SENP luc ctr inactive
CC(CCc1ccccc1)NC(=O)C(Cc1ccccc1)NS(=O)(=O)c1cccs1 (stereo not drawn)	SENP7 block 80 | SENP8 confirm inactive | SENP6 conf inactive | SENP7 confirm inactive | Casp3 SENP sel inactive | SENP luc ctr inactive
O=C(c1cccc2c1-c1ccccc1C2=NO)N1CCCCC1	none (no result: SENP1 FRET inh, SENP6 inh, SENP7 block, SENP8 block-1, SENP8 block-2)
COc1ccccc1C=NN1CCN(Cc2ccccc2Cl)CC1	none (no result: SENP1 FRET inh, SENP6 inh, SENP7 block, SENP8 block-1, SENP8 block-2)
O=C(COc1ccccc1)Nc1nccs1	SENP6 inh 75, SENP8 block-2 61 | SENP8 confirm inactive | SENP6 conf 61 | SENP7 confirm 90 | Casp3 SENP sel 90 | SENP luc ctr 74
Oc1ccccc1/C=N/Nc1cccc2cccnc12	SENP6 inh 92.3, SENP7 block 88.2, SENP8 block-2 86.5 (no result: UCH37 inh) | SENP8 confirm 92.2 | SENP6 conf 96.1 | SENP7 confirm 101.4 | Casp3 SENP sel 79.9 | SENP luc ctr inactive
CC(C)[C@@H](N)C(=O)NN=Cc1ccc2nccnc2c1	none (no result: SENP1 FRET inh, SENP6 inh, SENP7 block, SENP8 block-1, SENP8 block-2)
N/C(=N\OC(=O)c1ccco1)c1cccc(Br)c1	SENP6 inh 78, SENP7 block 74, SENP8 block-2 52 | SENP8 confirm 70 | SENP6 conf 68 | SENP7 confirm 90 | Casp3 SENP sel 76 | SENP luc ctr 67
COc1ccc(C(=O)C=Cc2ccc(OCc3ccccc3)c(OC)c2)cc1OC	none (no result: UCH37 inh, SENP6 inh, SENP7 block, SENP8 block-2)
COc1ccc(C=NNC(=O)c2cc(-c3ccc(C)cc3C)nc3ccccc23)cc1COC(C)=O	none (no result: SENP1 FRET inh, SENP6 inh, SENP7 block, SENP8 block-1, SENP8 block-2)
NC(=O)NC[C@@H]1CC[C@@H](Cc2ccc(-c3ccccc3)cc2)O1	none (no result: SENP6 inh, SENP8 block-2)
Cc1ccc(C=Nn2c(C)cc(C)c(C#N)c2=O)cc1	none (no result: SENP1 FRET inh, SENP6 inh, SENP7 block, SENP8 block-1, SENP8 block-2)
CCOC(=O)c1ccc(NCc2nc3ccccc3[nH]2)cc1	SENP6 inh 93, SENP7 block 58, SENP8 block-2 85 | SENP8 confirm 67 | SENP6 conf 61 | SENP7 confirm 83 | Casp3 SENP sel 68 | SENP luc ctr 71
COC(=O)c1ccc(NC(=O)c2ccccc2C(=O)Nc2ccc(C(=O)OC)cc2)cc1	none
COc1cccc(NC(=O)c2csc3c2CCCC3)c1	SENP6 inh 68.3, SENP7 block 62.2, SENP8 block-2 54.1 | SENP8 confirm 58.7 | SENP6 conf 59.3 | SENP7 confirm 87.0 | Casp3 SENP sel inactive | SENP luc ctr inactive
Cc1ccc(S(=O)(=O)c2c(C)cc(C)nc2Cl)cc1	SENP6 inh 62 | SENP8 confirm inactive | SENP6 conf inactive | SENP7 confirm inactive | Casp3 SENP sel inactive | SENP luc ctr inactive
CC(=NNc1c(F)c(F)c(Br)c(F)c1F)c1ccncc1	none (no result: SENP1 FRET inh, SENP6 inh, SENP7 block, SENP8 block-1, SENP8 block-2)
CC(=NNC(=O)NC1CCCCC1)c1ccco1	none (no result: SENP1 FRET inh, SENP6 inh, SENP7 block, SENP8 block-1, SENP8 block-2)
Cc1cc(C(=O)N/N=C2\CC(=O)c3ccccc32)c(C)n1-c1ccc(F)cc1	SENP6 inh 73, SENP8 block-1 79 (no result: UCH37 inh) | SENP8 confirm inactive | SENP6 conf inactive | SENP7 confirm inactive | Casp3 SENP sel 51 | SENP luc ctr inactive
Cc1ccc(C=NNC(=O)c2ccc(-n3cnnn3)cc2)cc1	none (no result: SENP1 FRET inh, SENP6 inh, SENP7 block, SENP8 block-1, SENP8 block-2)
CC(C)(C)CC(C)(C)NC(=S)Nc1ccc2nc(-c3ccccn3)c(-c3ccccn3)nc2c1	none
COc1ccc2nc(NC(=O)c3ccco3)sc2c1	SENP6 inh 88, SENP7 block 93, SENP8 block-2 87 | SENP8 confirm 93 | SENP6 conf 93 | SENP7 confirm 101 | Casp3 SENP sel 94 | SENP luc ctr 79
